Compounds with a hit are over-represented: about 3.1% of the library has one in this group of screens.
Lipid droplet: inhibitors of hepatocyte lipid droplet formation, primary screen, imaging, high-throughput imaging, BODIPY stain. AML12 mouse hepatocytes, oleate lipid droplets. inhibition, % at 6.5 µM. actives 0.4% (n = 240,000). AID 1656, 2009;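 active = lipid droplet intensity inhibited by at least 50%, with more than 500 cells counted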
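Material – AML12 mouse liver cells · Also added – oleate loading, 100 µM · Compound dosing – 6.5 µM single-point dosing · Times – overnight treatment with compound plus oleate · Measured by – fluorescence imaging, 20x objective, two fields per well · Read-out – percent inhibition of filter-corrected integrated lipid droplet intensity per well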
ADAM17 inh: ADAM17 inhibitors, primary screen, biochemical, QFRET; Disintegrin and metalloproteinase domain-containing protein 17 (Homo sapiens), P78536; recombinant ADAM17, EDANS/DABCYL FRET peptide cleavage; inhibition, % at 6.95 µM; actives 0.83% (n = 370,000);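 active = inhibition above the mean of compounds lying between control limits plus 3 SD, set per campaign, cut at about 8.5% in these data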;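 also: 0% = DMSO-only wells as the low control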
aDG glyco act: activators of alpha-DG glycosylation, primary screen, uHTS, Pro5-aDG cells, AlphaScreen; alpha-DG glycosylation AlphaScreen (IIH6); 0% Pro5, 100% B10-LARGE cell signal; activation, % at 10 µM; actives 0.22% (n = 360,000);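 active = activation of at least 8% versus controls, or a plate z-score of at least 8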;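 also: Pro5 are CHO cells carrying HIG-tagged alpha-DG that lacks glycosylation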
V-ATPase pH: regulators of yeast V-ATPase proton pumping, primary screen, pHLuorin cytosolic pH fluorescence; S. cerevisiae; response, % at 10 µM; actives 0.37% (n = 350,000); AID 504577, 2011; in the data active = response mostly above about 7.3%, no sharp cut-off; inactive = mostly below about 5.4%; also: actives read high
ADAM10 inh: human ADAM10 inhibitors, primary screen, biochemical, QFRET, HTS; AID 720582, 2013; actives 0.62% (n = 370,000); recombinant ADAM10, EDANS/DABCYL FRET peptide cleavage, 3 h; inhibition, % at 7 µM;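 active = inhibition above a per-campaign cutoff equal to the mean of compounds falling between control-based bounds plus 3 SD, cut at about 20% in these data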;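 also: 0% = DMSO wells while the 100% control is not disclosed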
Target sequence (O14672 214-748 limits assumed): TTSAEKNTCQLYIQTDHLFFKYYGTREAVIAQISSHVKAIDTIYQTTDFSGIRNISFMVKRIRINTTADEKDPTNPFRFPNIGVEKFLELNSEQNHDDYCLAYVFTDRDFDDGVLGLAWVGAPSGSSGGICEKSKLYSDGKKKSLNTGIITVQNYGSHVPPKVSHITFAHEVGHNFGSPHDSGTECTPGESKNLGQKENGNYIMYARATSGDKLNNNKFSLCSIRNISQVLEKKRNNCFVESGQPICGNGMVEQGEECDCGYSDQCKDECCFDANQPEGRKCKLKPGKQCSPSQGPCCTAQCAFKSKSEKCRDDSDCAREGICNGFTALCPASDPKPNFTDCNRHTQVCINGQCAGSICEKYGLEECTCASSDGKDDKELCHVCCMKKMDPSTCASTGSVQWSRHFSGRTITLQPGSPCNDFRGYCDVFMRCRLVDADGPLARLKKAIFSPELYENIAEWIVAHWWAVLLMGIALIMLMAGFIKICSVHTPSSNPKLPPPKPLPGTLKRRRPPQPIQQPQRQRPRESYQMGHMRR
MPTP block: mitochondrial permeability transition pore inhibitors, primary screen, biochemical, isolated mouse mitochondria, absorbance; Ca2+ swelling absorbance, 30 min; AID 602449, 2012; inhibition, % at 10 µM; actives 1.4% (n = 360,000);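 active = inhibition of 50% or more, scaled per plate between neutral and stimulator controls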;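 also: 0% = DMSO wells given calcium and 100% = 1 mM EGTA wells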
MPTP counter: fluorescence retest of MPTP screen hits in isolated mitochondria, single concentration; actives 78% (n = 5,000); membrane potential, Rhodamine 123 fluorescence; shares compounds with MPTP block; inhibition, % at 10 µM; in the data active = inhibition above about 22%;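 also: 0% = DMSO vehicle and 100% = positive control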
MPTP abs DR: mitochondrial permeability transition pore inhibitors, dose response, biochemical, absorbance, uHTS hits; actives 58% (n = 780); shares compounds with MPTP block; IC50, µM; isolated mitochondria swelling; AID 651561, 2012; in the data active = IC50 below about 20 µM
MPTP counter DR: fluorescent counter-screen in isolated mitochondria, dose response, counter-screen for MPTP inhibitor project, biochemical, fluorescence, uHTS hits; shares compounds with MPTP block; isolated mitochondria counterscreen, fluorescence read-out; IC50, µM; actives 49% (n = 780); in the data active = IC50 below about 80 µM
Active calls of the source: *; i = inactive; . = not tested or not shown.

SMILES	Lipid droplet	ADAM17 inh	aDG glyco act	V-ATPase pH	ADAM10 inh	MPTP block	MPTP counter	others
Cc1ccc(OCCn2c(CCNC(=O)c3ccc(F)cc3F)nc3ccccc32)cc1	.	4	.	.	14	.	.
O=C(Nc1ccccc1)Nc1ccc(F)c([N+](=O)[O-])c1	-10	2	0	-3	13	94*	99*
CC(COc1ccccc1C#N)CN1CCC(C(O)(c2ccccc2)c2ccccc2)CC1 (stereo unspecified)	.	2	.	.	4	.	.
CC(Cc1cccs1)NC(=S)Nc1ccc(F)cc1 (stereo unspecified)	-13	2	0	6	5	50*	73*
CCCOc1cc(N(CC)CC)ccc1/C=C(/C#N)c1nc2ccc(C)cc2[nH]1	.	4	0	-4	-5	78*	57*
c1ccc(OCCSc2nc3ccccc3[nH]2)cc1	31	4	0	1	5	-6	.
O=C(O)C(c1ccccc1)N1C(=O)/C(=C/c2cccs2)SC1=S (stereo unspecified)	1	-1	0	1	1	3	.
O=C(NCCc1nc2ccccc2n1CCOc1cc(F)ccc1F)C1CCCCC1	.	3	.	.	6	.	.
O=C(Nc1ccc(F)cc1)OCc1cn(Cc2ccc(C(F)(F)F)cc2)nn1	.	5	.	.	8	.	.
CCC[C@H]1OC(=O)[C@@H]2CCCN2C(=O)[C@H]([C@H](C)Cc2ccccc2)NC(=O)[C@@H]2CCCN2C(=O)[C@@H]2CCCN2C(=O)[C@H](C(C)C)OC(=O)[C@@H]2CCCN2C(=O)[C@H](C(C)C)NC(=O)C1(C)C	.	-1	.	.	3	.	.
O=C(Oc1c(Br)cc([N+](=O)[O-])cc1Br)c1cccnc1	-2	1	0	-3	0	72*	96*
O=C1c2cc(Cl)ccc2-c2c(O)cc(Cl)cc21	.	2	0	2	-3	99*	78*
CCOC(=O)c1c(CN2CCN(CCO)CC2)n(C)c2cc(Br)c(OC)cc12	.	-1	1	-5	0	68*	-10	MPTP abs DR=i;MPTP counter DR=>80
CC1=NC(Nc2nc(C)c3ccccc3n2)=NC(C)(C)C1	-18	-3	1	2	-19	50*	45*
O=C(NC(NC(=S)Nc1ccc(Cl)cc1)C(Cl)(Cl)Cl)c1ccco1 (stereo unspecified)	13	3	0	-2	5	96*	84*
CCOC(=O)CC[C@@H]1CC[C@]2(CCCN(Cc3nccn3C)C2)O1	.	-1	.	.	1	.	.
Cc1ccc(NC(=O)c2cc3cccc([N+](=O)[O-])c3[nH]2)cc1	4	3	0	-1	2	64*	61*
CCOC(=O)C1(CCOC)CCN(C/C=C/c2ccccc2OC)CC1	.	-1	1	-1	19	90*	49*
O=S(=O)(c1ccc(NC(=S)NCc2ccco2)cc1)N1CCCCC1	6	-2	0	3	15	79*	92*
Cc1cc(Br)ccc1NC(=S)Nc1cccc([N+](=O)[O-])c1	-3	1	0	6	-1	97*	91*
O=C(NCCc1ccccc1)OCc1cn(Cc2ccc(F)c(F)c2)nn1	.	2	.	.	3	.	.
CCOC(=O)C1(CCOC)CCN(Cc2cccc(OCc3ccccc3)c2)CC1	-21	0	0	1	8	55*	10	MPTP abs DR=15*;MPTP counter DR=26*
Cc1oc(-c2ccc(Cl)cc2)nc1CN1CCC(C(=O)N2CCN(Cc3ccccc3)CC2)CC1	.	3	0	1	2	57*	9	MPTP abs DR=i;MPTP counter DR=30*
COc1ccc(C2C(C(C)=O)=C(O)C(=O)N2CCO)c(OC)c1 (stereo unspecified)	.	-2	0	0	-3	0	.
CCn1cc(CN(C)S(=O)(=O)c2ccc3ccccc3c2)c(C)n1	-27	0	2	3	3	91*	85*
SMILES	Lipid droplet	ADAM17 inh	aDG glyco act	V-ATPase pH	ADAM10 inh	MPTP block	MPTP counter	others
CCCOc1ccc(Br)cc1CSC(=N)N	-4	0	6	-3	-6	97*	92*
NC(c1csc(NC(=O)Nc2ccc(OC(F)(F)F)cc2)n1)C1CCCCC1 (stereo unspecified)	.	-1	0	.	-1	62*	88*
CC1(c2ccccc2)CC(=O)N(c2ccc(NC(=O)c3ccccn3)cc2Cl)C1=O (stereo unspecified)	.	-1	.	.	-2	.	.
COC(=O)c1cc(-c2ccc(Oc3ccccc3)cc2)c(=O)n2c1CCC2	.	-39	.	.	-109	.	.
CCN(CC)CCOc1ccc(/C(=C(/Cl)c2ccccc2)c2ccccc2)cc1	-1	0	1	4	2	98*	-2	MPTP abs DR=19*;MPTP counter DR=43*
C=CCN(C(=O)[C@@H](C)[C@@H](O)c1ccc(Cl)cc1)c1ccccc1	.	0	.	.	5	.	.
Cc1cccc(C(=O)NC(=S)NNC(=O)c2ccc(Cl)cc2)c1	-7	4	1	-4	13	95*	19
N/C(=N\OC(=O)Nc1ccccc1)c1cccc(C(F)(F)F)c1	15	-2	0	2	1	-1	.
Cc1cc(/C(N)=N/OC(=O)Nc2cccc(C(F)(F)F)c2)no1	2	-3	0	1	-3	72*	88*
C=CCNCCCCOc1ccc(Br)cc1C	4	-1	1	-1	-2	71*	-4	MPTP abs DR=8.3*;MPTP counter DR=>80
CC(COc1ccc([N+](=O)[O-])cc1Cl)CN1CCC(C(O)(c2ccccc2)c2ccccc2)CC1 (stereo unspecified)	.	6	.	.	10	.	.
CCN(CC(O)Cn1c2ccccc2c2ccccc21)S(=O)(=O)c1ccc(F)cc1 (stereo unspecified)	5	7	0	2	18	0	.
O=C(Nc1ccc(Br)cc1)NC1CCCCCCC1	-16	1	1	5	4	88*	96*
COc1ccc2c(c1)C[C@@H]1CC(C)(C)CN1S2(=O)=O	.	-2	.	.	-6	.	.

Screening data deposited in PubChem by several laboratories.
